Sampled rows, rich in hits. Any-hit rate of the full collection: about 1.8%.
GSTO1 counter: inhibitors of recombinant GSTO1, primary screen, counter-screen for RBBP9 inhibitor project, biochemical, fluorescence polarization | Glutathione S-transferase omega-1 (Homo sapiens), P78417 | 300,000 tested, 1.1% active | activity-based probe fluorescence polarization | inhibition, % at 5.96 µM;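 active = inhibition above the campaign mean inhibition plus 3 SD, cut at about 35% in these data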;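 also: 0% = GSTO1-1 with DMSO and 100% = wells lacking GSTO1-1 enzyme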
Target sequence (P78417 whole entry, looked up): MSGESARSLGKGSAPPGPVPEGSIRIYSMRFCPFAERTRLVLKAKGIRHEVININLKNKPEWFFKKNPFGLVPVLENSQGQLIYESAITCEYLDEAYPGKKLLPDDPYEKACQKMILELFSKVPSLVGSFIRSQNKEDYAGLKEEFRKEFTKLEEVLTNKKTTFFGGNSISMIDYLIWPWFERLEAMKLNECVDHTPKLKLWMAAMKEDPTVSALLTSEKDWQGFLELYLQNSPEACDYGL
Apaf1 inhib: inhibitors of human Apaf-1 apoptosome, primary screen, biochemical, DEVD-Rh110 fluorescence, uHTS; Apoptotic protease-activating factor 1 (Homo sapiens), O14727; reconstituted apoptosome caspase-3 activity; inhibition, % at 20 µM; 330,000 tested, 0.71% active; AID 489030, 2010; active = inhibition of at least 40% at 20 µM;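 also: plate controls were DMSO wells for no effect and DEVD-CHO caspase inhibitor wells for full effect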
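Assay system: Apoptosome proteins | Medium: pH 7.5 Hepes buffer with CHAPS, BSA, DTT | Also added: Cytochrome c and DEVD-Rh110 substrate | Times: 30 min plus 50 min, RT | Detection: Rhodamine 110 fluorescence at Ex 480/Em 540 nm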
Fh CTSL1 inh: Fasciola hepatica cathepsin L1 inhibitors, primary screen, counter-screen for PFM18AAP inhibitor project, biochemical, QFRET, fluorogenic peptide substrate. recombinant F. hepatica cathepsin L1, Z-Leu-Arg-MCA fluorescence. 300,000 tested, 0.49% active. inhibition, % at 5.96 µM;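 active = inhibition above the mean of all tested compounds plus 3 SD, set per screening campaign, cut at about 17% in these data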;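 also: 0% = plate median of test compound wells and 100% = 1 µM Z-Phe-Ala-diazomethylketone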
PAD4 inh: human PAD4 inhibitors, primary screen, biochemical, fluorescence polarization, 1536-well format; Protein-arginine deiminase type-4 (Homo sapiens), Q9UM07; recombinant PAD4, RCA probe fluorescence polarization; inhibition, % at 6.36 µM; 330,000 tested, 0.41% active; AID 485272, 2010;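 active = percent inhibition above a cutoff equal to the mean of all tested compounds plus 3 SD, cut at about 15% in these data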;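 also: 0% = PAD4 with RCA probe and DMSO and 100% = probe without PAD4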
TDP2 inh: human TDP2 enzyme inhibitors, primary screen, biochemical, epi absorbance, recombinant enzyme; AID 720702, 2013; T5PNP hydrolysis, p-nitrophenol absorbance 415 nm; 370,000 tested, 0.34% active; Tyrosyl-DNA phosphodiesterase 2 (Homo sapiens), O95551; inhibition, % at 12.8 µM;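 active = inhibition above the mean of all tested compounds plus 3 SD, set per campaign, cut at about 25% in these data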;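 also: 0% = DMSO with enzyme and 100% = buffer with substrate but no TDP2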
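Evaluation: % inhibition relative to enzyme-containing and enzyme-free wells. Material: recombinant human TDP2. Benchmarks: enzyme-free and DMSO wells. Timing: enzyme reaction with compound for 2 h at 37 °C. Compound dosing: 12.8 µM only. Measured by: p-Nitrophenol epi absorbance. Reagent: T5PNP substrate at 5 mM, a TopII-DNA adduct mimic. Replication: single well per compound.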
Numbers without * were called inactive; . = no result shown.

SMILES	GSTO1 counter	Apaf1 inhib	Fh CTSL1 inh	PAD4 inh	TDP2 inh
N/C(CSc1ccc(Cl)cc1)=N\NC(=O)c1ccncc1	3	1	20*	-4	-12
CC/C(=N/Nc1ccc(Cl)cc1)c1cnnc(SC)n1	50*	15	-2	-2	7
CCC(C(=O)Nc1ccccc1N1CCCC1)c1ccccc1Cl (stereo not given)	.	.	.	.	5
Cc1nnsc1C(=O)NC1CCCc2c1cnn2-c1ccc(C(C)(C)C)cc1 (stereo not given)	35*	15	0	0	-7
O=c1[nH]c(-c2ccccc2)cn1C1CCN(Cc2ccc(-c3nc4ccc(Br)cc4nc3-c3ccccc3)cc2)CC1	.	.	.	.	2
CCOc1ccc(NC(=O)C(c2ccccn2)N(C(=O)CCl)c2ccc(OC)cc2)cc1 (stereo not given)	36*	-9	0	-9	0
CCOC(=O)NC1c2ccccc2Oc2ccccc21	12	2	2	-2	2
CCOC(=O)c1c(-c2ccc(C)o2)csc1NC(=O)COC(=O)c1ccc(NC(N)=O)cc1	-21	24	19*	-13	5
CC(C)N1CC2=C(OC(N)=C(C#N)C2c2cccnc2)/C(=C/c2cccnc2)C1 (stereo not given)	6	1	-1	16*	-4
COC(=O)C1=C(C(=O)OC)[C@@]2([C@H](Cc3ccc(C)cc3)Nc3ccccc3)C=C[C@@H]1O2	.	.	.	.	0
O=C(COC(=O)c1ccc([N+](=O)[O-])s1)NC(c1ccccc1)c1ccccc1	37*	16	6	-11	-6
COCc1cc(C)nc(SCC(=O)Oc2ccccc2)c1C#N	7	4	-8	1	3
C[C@@H](NC(=O)c1ccc(C#Cc2cccc(F)c2)cn1)C(C)(C)O	.	.	.	.	0
O=C(Nc1ccc(F)cc1F)c1cc(-c2ccc(Cl)cc2)nc2ccccc12	.	.	.	.	11
Cc1c(CCO)c(=O)n(-c2ccccc2)n1S(=O)(=O)c1c(Cl)cc(Cl)cc1Cl	37*	19	-6	-5	1
CNC(=O)[C@H](C)[C@@H]1C[C@@]1(C)[C@@H](NC(=O)OCc1ccccc1)c1ccccc1	9	12	18*	1	3
CCOC(=O)N1CCN(C(=O)Nc2ccc(NC(=O)N3CCN(C(=O)OCC)CC3)cc2)CC1	3	-5	1	0	4
Cc1cc([N+](=O)[O-])cc2c1NC(=O)C2(O)N1CCCC(C)C1 (stereo not given)	37*	3	5	0	18
Cc1ccc2[nH]c3c(c2c1)CN(C(=O)CN(C)CC1OCCO1)CC3	17	20	17*	-13	20
Cc1ccc(C(=O)N/C(=C\c2cn(C)c3ccccc23)C(=O)NCCCN2CCOCC2)cc1	-1	-3	3	0	1
Cc1ccc(NC(=S)NNc2ccc(C(=O)O)cc2[N+](=O)[O-])cc1C	36*	-15	0	1	-9
COc1ccccc1-c1nnc(Sc2nc([N+](=O)[O-])nn2C)o1	-2	4	77*	5	10
Cc1nn(C)c(C)c1NC(=O)Nc1ccc(Cl)c(Cl)c1	3	-9	20*	-2	-9
Cc1cccc(Cn2cc(COC(=O)N(C)Cc3ccccc3)nn2)c1	.	.	.	.	3
Cc1cc(NS(=O)(=O)c2ccc(Nc3nc(-c4sc(N)nc4C)cs3)cc2)no1	37*	21	6	-21	.
SMILES	GSTO1 counter	Apaf1 inhib	Fh CTSL1 inh	PAD4 inh	TDP2 inh
Nn1c(SCC(=O)N2c3ccccc3Sc3ccc(Cl)cc32)nnc1-c1n[nH]c2c1CCC2	.	.	.	.	2
CCN(CC1COc2ccccc2O1)S(=O)(=O)c1ccc(C)cc1 (stereo not given)	0	0	1	5	-11
CC1CN(CCCCOc2ccc3ccccc3c2)CC(C)O1 (stereo not given)	7	8	19*	-7	3
COCCCNc1nc2c(-c3cccc(C)c3)nnn2c2ccccc12	-3	6	18*	3	6
N#Cc1ccc(NC(=O)OC2CCC23CCC(c2ccccc2)CC3)cc1 (stereo not given)	.	.	.	.	2
CCOc1cc(/C=C2\C(=O)N(c3ccc(C(N)=O)cc3)N=C2C)ccc1OC(=O)c1cccs1	73*	93*	-4	27*	.

Screening data: PubChem BioAssay, several laboratories
